Screens deposited in PubChem BioAssay by Broad Institute.
INS-1E GSIS act – GLuc luminescence reporter in INS-1E cells, primary screen for activators of glucose-dependent secretion of insulin; 370,000 tested, 0.61% active; AID 743287; activation, % at 16.6 µM; INS-1E GLuc reporter insulin secretion, 2-3 h;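 active = lowest replicate activation of at least 40%, so every replicate reaches that level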;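 note: 0% = median of neutral control wells and 100% = median of IBMX positive control wells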
Env fusion inh – inhibitors of HIV Env-mediated cell fusion; HeLa-JRFL Env/CEM21 cell fusion, luciferase; inhibition, % at 12.3 µM; 360,000 tested, 1.1% active; AID 651610;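 active = mean replicate inhibition score of at least 50 and every replicate individually at or above 50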;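 note: 0% = plate neutral controls and 100% = maraviroc near 300 nM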
STK33 kinase inh – inhibitors of human STK33 kinase | Q9BYT3 | purified STK33, MBP phosphorylation, ADP-Glo luminescence | inhibition, % at 10 µM | 320,000 tested, 0.073% active | AID 2661;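 active = inhibition at or above 25%, using the most active replicate where run in duplicate; inactive = inhibition below 25%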
CDK5 p35 inh – CDK5/p35 (human) kinase inhibition; Q00535+Q15078; Recombinant CDK5/p35, ADP-Glo luminescence, 60 min; inhibition, % at 10 µM; 330,000 tested, 0.01% active;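 active = highest replicate inhibition of at least 50% and at least 75% of replicates reaching 50%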;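 note: plate controls were DMSO neutral control for no effect and GW8510 at 10 µM for full effect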
GSK3beta inhib – human GSK3beta kinase inhibition. GST-GSK3beta kinase, ADP-Glo luminescence, 60 min; active compounds read low. P49841. 300,000 tested, 0.038% active. activity score (negative = inhibition), % at 10 µM;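 active = more than half of replicate wells score below -50%, meaning over 50% inhibition versus plate controls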;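 note: 0% = median DMSO wells and -100% = median GW8510 positive control wells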
Target sequence (P49841 whole entry, looked up): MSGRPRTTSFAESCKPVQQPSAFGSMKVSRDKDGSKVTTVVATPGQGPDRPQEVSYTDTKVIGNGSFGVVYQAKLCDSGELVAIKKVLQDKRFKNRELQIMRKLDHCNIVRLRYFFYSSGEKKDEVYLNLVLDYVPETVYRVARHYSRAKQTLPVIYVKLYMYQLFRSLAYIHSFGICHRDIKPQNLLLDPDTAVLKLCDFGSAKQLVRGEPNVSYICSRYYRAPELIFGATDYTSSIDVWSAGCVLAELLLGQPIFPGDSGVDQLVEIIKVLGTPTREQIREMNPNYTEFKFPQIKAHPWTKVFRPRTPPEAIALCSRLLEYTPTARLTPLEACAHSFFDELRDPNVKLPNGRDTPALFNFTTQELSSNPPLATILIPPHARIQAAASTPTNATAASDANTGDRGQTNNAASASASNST
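Test system: GST-fused GSK3beta enzyme, cell-free | Quantity: 1.6 ng GST-GSK3beta enzyme per well | Reagent: 25 µM ATP with peptide substrate | Schedule: 60 min enzyme reaction, room temperature | Signal: Luminescent ADP-Glo measurement of ADP formed | Read-out basis: Score relative to plate controls | Control set: DMSO and 20 µM GW8510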
GSK3A inh – inhibitors of human GSK-3 alpha kinase; ADP-Glo luminescence, 60 min; inhibition, % at 10 µM; 320,000 tested, 0.1% active;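 active = more than half of replicates show inhibition above 20%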;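 note: GST-tagged GSK-3 alpha with peptide substrate and 25 µM ATP; 0% = DMSO neutral wells and 100% = GW8510 positive control wells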
An asterisk follows results filed as active; . = not tested or not shown; [ ] = another dose, or the depositor's remark. An excerpt weighted towards active compounds, which were near 1.4% of everything screened.

SMILES	INS-1E GSIS act	Env fusion inh	STK33 kinase inh	CDK5 p35 inh	GSK3beta inhib	GSK3A inh
Clc1ccc(/C=N/Nc2ncnc3nc[nH]c23)cc1	-7	-10	6	11	-36	61*
C[C@H](CO)N1C[C@H](C)[C@H](CN(C)CC2CC2)Oc2ccc(NC(=O)Nc3ccc4c(c3)OCO4)cc2CC1=O	-8	65*[16.7 µM]	.	.	.	.
COc1ccccc1NC(=O)N1C[C@@H]2[C@H](c3ccccc31)[C@@H](CO)N2C(C)=O	8	.	.	.	.	.
Nc1nc(F)nc2c1ncn2[C@@H]1O[C@H](CO)[C@@H](O)[C@H]1O	.	73*	0	1	1	-2
CC1(C)N=C(c2ccccc2)C(c2ccccc2)=N1	41*	-5	.	-1	.	.
O=C(NC1=NCCS1)C1COc2ccccc2O1 (configuration not stated)	.	98*	1	1	-5	0
Cc1ccc(S(=O)(=O)N(C)C[C@@H]2OCCCC[C@H](C)Oc3ccc(NC(=O)Nc4ccc(C(F)(F)F)cc4)cc3C(=O)N([C@@H](C)CO)C[C@@H]2C)cc1	20	37[16.7 µM]	.	.	.	.
Fc1cccc(/C=N/Nc2ncnc3nc[nH]c23)c1	.	-35	0	31	-44	68*
Cc1ccccc1OCCCCn1cnc2ccccc21	.	65*	0	1	0	-3
COCCCn1c(C(=O)N2CCOCC2)cc2c(=O)n3cccc(C)c3nc21	79	4	0	-1	0	0
COCCCNc1nc2c(c(=O)n(Cc3ccc(Cl)cc3)c(=O)n2C)n1C	-6	5	1	-3	-1	-1
COCCNC(=O)C[C@@H]1CC[C@@H]2[C@H](COc3ccc(NC(=O)C4CCCC4)cc3C(=O)N2C)O1	2	-9[16.7 µM]	.	.	.	.
O=S(=O)(NCc1ccccc1)c1ccc(S(=O)(=O)N(Cc2cccs2)CC2CCCO2)cc1 (configuration not stated)	12	61*	-1	1	-2	-2
CC(C)C(=O)Nc1cccc(COc2ccc(CN(Cc3ccccc3)C(=O)OC(C)(C)C)cc2)c1	-21	58*	.	0	.	.
Cc1cccc(N2CCN(C(=O)c3cccn4c(=O)c5c(C)c(C)sc5nc34)CC2)c1C	156*	-36	0	-1	-1	1
C[C@H](CO)N1C[C@H](C)[C@@H](CN(C)C(=O)Nc2ccc3c(c2)OCO3)Oc2c(NS(=O)(=O)c3ccc(Cl)cc3)cccc2C1=O	-5	6[16.7 µM]	.	.	.	.
CN(C)c1cc2c(c(N(C)C)c1)C(=O)c1ccccc1C2=O	.	-102	40*	-3	0	1
CC(=O)C1=C(C)NC2=C(C(=O)c3ccccc32)C1c1ccccc1 (configuration not stated)	57	64*	1	0	-1	2
CC(CCC(C)C(C)(C)C)[C@@H]1CC[C@H]2C3C[C@H](OS(O)(=S)=S)[C@H]4C[C@H](OS(O)(=S)=S)[C@@H](OS(O)(=S)=S)C[C@]4(C)[C@H]3CC[C@]12C (some centres not stated) (tested in a mixture with another compound)	.	.	1	80*	.	3
COc1ccc(C(C)=O)cc1OCc1ccccc1	23	16	.	.	.	.
O=C(C[C@@H]1CC[C@@H](NC(=O)CN2CCOCC2)[C@H](CO)O1)NCc1cccc(F)c1	12	-1[16.7 µM]	.	.	.	.
O=c1ccc2cc3c([nH]c4ccc(Br)cc43)oc-2c1O	.	-31	39*	12	2	12
CCCN(CC(=O)Nc1ccccc1OC)C(=O)C1CCCC1	10	9	-1	0	6	-2
C[C@H](CO)N1C[C@H](C)[C@@H](CN(C)C(=O)Nc2ccccc2)Oc2c(NS(C)(=O)=O)cccc2C1=O	0	.	.	.	.	.
Cc1ccc(S(=O)(=O)N(C)C[C@H]2Oc3ncc(Br)cc3C(=O)N([C@@H](C)CO)C[C@@H]2C)cc1	-21	77*[16.7 µM]	.	.	.	.
SMILES	INS-1E GSIS act	Env fusion inh	STK33 kinase inh	CDK5 p35 inh	GSK3beta inhib	GSK3A inh
C[C@H](CO)N1C[C@H](C)[C@H](CN(C)C(=O)Nc2ccc(C(F)(F)F)cc2)Oc2ncc(/C=C/c3ccccc3)cc2C1=O	-7	8[16.7 µM]	.	.	.	.
COc1ccccc1-c1cnc2c(Nc3cccc(OC(F)(F)C(F)F)c3)nccn12	79*	7	.	.	.	.
Cc1ccccc1C(=O)O/N=C/c1c(N2CCOCC2)n(C)c2ccccc12	.	60*	-2	-1	0	-1
CCCNC(=O)C[C@@H]1CC[C@@H]2[C@H](COC[C@@H](O)CN2C(=O)Nc2cccc(Cl)c2)O1	-24	.	.	.	.	.
Nc1c(C(=O)Nc2ccc3c(c2)OCCO3)nnn1Cc1ccc(Cl)cc1	45*	-167	-1	-2	5	0
C[C@@H]1CN([C@H](C)CO)C(=O)c2cc(NC(=O)Cc3ccccc3)ccc2O[C@@H]1CN(C)C(=O)Nc1cccc2ccccc12	-11	24[16.7 µM]	.	.	.	.
Cc1noc(C)c1NC(=O)N(C)C[C@H]1Oc2ccc(NS(=O)(=O)c3cn(C)cn3)cc2CC(=O)N([C@H](C)CO)C[C@H]1C	0	-10[16.7 µM]	.	.	.	.
CCOc1cc(N2CCOCC2)c(OCC)cc1NC(=O)COC(=O)CCOc1ccc(C(C)(C)C)cc1	8	-7	0	2	2	0
Oc1ccc(/C=N/Nc2ncnc3nc[nH]c23)cc1	16	-11	-2	1	-32	9
C[C@@H]1CCCCO[C@@H](CN(C)C(=O)Nc2cccc3ccccc23)[C@@H](C)CN([C@@H](C)CO)C(=O)c2cc(NC(=O)NC3CCCCC3)ccc2O1	-2	-77[16.7 µM]	.	.	.	.
COc1ccc(CSc2nncn2C)cc1F	7	60*	-4	0	1	0
CO[C@@H]1CN(C)C(=O)c2cc(NS(=O)(=O)c3ccccc3Cl)ccc2OC[C@H](C)NC[C@@H]1C	-4	5[16.7 µM]	.	.	.	.
Cc1noc(C)c1S(=O)(=O)Nc1ccc2c(c1)C(=O)N([C@@H](C)CO)C[C@H](C)[C@@H](CN(C)S(=O)(=O)c1ccccc1)OCCCC[C@H](C)O2	-12	7[16.7 µM]	.	.	.	.
CCCCn1c(N)c(N(CC(C)C)C(=O)c2ccc(S(=O)(=O)N(CC)c3ccccc3)cc2)c(=O)[nH]c1=O	6	102*	.	-1	-10	.
Cc1ccc(-c2cc(Cc3cccs3)c(=O)[nH]n2)cc1	27	-1	0	-1	2	-1
CCc1c(C)sc(NC(=O)c2cc(-c3ccc(OC)c(OC)c3)on2)c1C#N	80*	-156	0	-2	-5	0
O=[N+]([O-])c1ccc(O)c(/C=N/Nc2ccc(Cl)nn2)c1	34	82*	1	-5	-1	5
O=[N+]([O-])c1ccc(Nc2c3ccccc3nc3ccccc23)cc1	-3	31	.	1	1	.
Cc1cccc(N(Cc2cc(=O)[nH]c3ccccc23)C(=O)CCl)c1	3	82*	-2	1	-2	-1
